Data as given in ChEMBL document CHEMBL4196177, “Synthesis, Evaluation, and Structure-Activity Relationship Study of Lanosterol Derivatives To Reverse Mutant-Crystallin-Induced Protein Aggregation” (J Med Chem, 2018).
Residue numbers refer to the chain shown, from its start. Activity calls are given as the source filed them. The rule behind the calls is not given here.

Tests used:
[1] = test system: T1, Alpha-crystallin A chain (Homo sapiens), P02489 [Y118D]; experiment: Inhibition of alpha-crystallin A Y118D mutant (unknown origin)-induced cytotoxicity in human HeLa cells assessed as increase in cell viability at 0.04 to 4 uM incubated for 12 hrs by CCK8 assay; type: cell-based
T1 sequence (whole entry): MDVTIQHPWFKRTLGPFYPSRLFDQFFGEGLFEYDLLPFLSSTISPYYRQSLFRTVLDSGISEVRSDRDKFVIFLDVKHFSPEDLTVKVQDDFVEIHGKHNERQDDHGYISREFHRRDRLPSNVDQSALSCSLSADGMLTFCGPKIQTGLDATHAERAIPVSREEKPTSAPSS

[2] = test system: T1, Alpha-crystallin A chain (Homo sapiens), P02489 [Y118D]; experiment: Inhibition of alpha-crystallin A Y118D mutant (unknown origin)-induced cytotoxicity in human HLE-B3 cells assessed as increase in cell viability at 0.04 to 4 uM incubated for 12 hrs by CCK8 assay; type: cell-based
[3] = test system: T2, Gamma-crystallin C (Homo sapiens), P07315 [G129C]; experiment: Inhibition of gamma-crystallin C G129C mutant (unknown origin)-induced cytotoxicity in human HeLa cells assessed as increase in cell viability at 0.04 to 4 uM incubated for 12 hrs by CCK8 assay; type: cell-based
T2 sequence (whole entry): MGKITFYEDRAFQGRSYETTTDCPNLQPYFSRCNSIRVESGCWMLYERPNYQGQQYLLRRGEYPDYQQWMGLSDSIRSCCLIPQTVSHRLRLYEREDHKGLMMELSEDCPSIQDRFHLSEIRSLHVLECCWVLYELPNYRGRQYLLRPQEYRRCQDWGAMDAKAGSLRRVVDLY

[4] = test system: T3, Alpha-crystallin B chain (Homo sapiens), P02511 [R120G]; experiment: Inhibition of alpha-crystallin B R120G mutant (unknown origin)-induced cytotoxicity in human HeLa cells assessed as increase in cell viability at 0.04 to 4 uM incubated for 12 hrs by CCK8 assay; type: cell-based
T3 sequence (whole entry): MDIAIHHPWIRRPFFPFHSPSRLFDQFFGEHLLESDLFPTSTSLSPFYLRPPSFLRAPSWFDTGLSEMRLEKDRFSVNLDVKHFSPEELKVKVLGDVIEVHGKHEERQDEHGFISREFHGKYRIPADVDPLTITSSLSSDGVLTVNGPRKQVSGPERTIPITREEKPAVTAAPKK

[5] = test system: T4, Beta-crystallin B2 (Homo sapiens), P43320 [V187E]; experiment: Inhibition of beta-crystallin B2 V187E mutant (unknown origin)-induced cytotoxicity in human HLE-B3 cells assessed as increase in cell viability at 0.04 to 4 uM incubated for 12 hrs by CCK8 assay; type: cell-based
T4 sequence (whole entry): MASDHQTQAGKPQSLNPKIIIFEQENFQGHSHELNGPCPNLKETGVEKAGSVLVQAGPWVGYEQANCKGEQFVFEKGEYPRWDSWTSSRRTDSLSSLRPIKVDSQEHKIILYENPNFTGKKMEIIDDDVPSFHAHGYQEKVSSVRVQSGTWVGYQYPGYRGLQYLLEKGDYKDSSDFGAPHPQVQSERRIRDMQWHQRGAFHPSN

[6] = test system: T2, Gamma-crystallin C (Homo sapiens), P07315 [G129C]; experiment: Inhibition of gamma-crystallin C G129C mutant (unknown origin)-induced cytotoxicity in human HLE-B3 cells assessed as increase in cell viability at 0.04 to 4 uM incubated for 12 hrs by CCK8 assay; type: cell-based
[7] = test system: T4, Beta-crystallin B2 (Homo sapiens), P43320 [V187E]; experiment: Inhibition of beta-crystallin B2 V187E mutant (unknown origin)-induced cytotoxicity in human HeLa cells assessed as increase in cell viability at 0.04 to 4 uM incubated for 12 hrs by CCK8 assay; type: cell-based
[8] = test system: T5, Gamma-crystallin D (Homo sapiens), P07320 [W43R]; experiment: Inhibition of gamma-crystallin D W43R mutant (unknown origin)-induced cytotoxicity in human HLE-B3 cells assessed as increase in cell viability at 0.04 to 4 uM incubated for 12 hrs by CCK8 assay; type: cell-based
T5 sequence (whole entry): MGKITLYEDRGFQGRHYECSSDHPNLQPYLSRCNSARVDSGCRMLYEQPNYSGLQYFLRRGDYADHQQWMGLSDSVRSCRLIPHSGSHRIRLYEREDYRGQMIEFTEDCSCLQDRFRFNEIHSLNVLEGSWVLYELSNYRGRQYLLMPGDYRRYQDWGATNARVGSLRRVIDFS

[9] = test system: HeLa; experiment: Increase in cell viability of human HeLa cells transfected with peGFP-N1 at 0.04 to 4 uM incubated for 12 hrs by CCK8 assay; type: functional, cell-based
[10] = test system: T3, Alpha-crystallin B chain (Homo sapiens), P02511 [R120G]; experiment: Inhibition of alpha-crystallin B R120G mutant (unknown origin)-induced cytotoxicity in human HLE-B3 cells assessed as increase in cell viability at 0.04 to 4 uM incubated for 12 hrs by CCK8 assay; type: cell-based
[11] = test system: T5, Gamma-crystallin D (Homo sapiens), P07320 [W43R]; experiment: Inhibition of gamma-crystallin D W43R mutant (unknown origin)-induced cytotoxicity in human HeLa cells assessed as increase in cell viability at 0.04 to 4 uM incubated for 12 hrs by CCK8 assay; type: cell-based
[12] = species on record: Homo sapiens; experiment: Increase in cell viability of human HLE-B3 cells transfected with peGFP-N1 at 0.04 to 4 uM incubated for 12 hrs by CCK8 assay; type: functional
[13] = test system: T5, Gamma-crystallin D (Homo sapiens), P07320 [W43R]; experiment: Induction of redissolving of aggregated gamma-crystallin D W43R mutant (unknown origin) at 200 uM incubated for 24 hrs by transmission-electron-microscopy
In short: (§1)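 Pre-formed amyloid-like fibrils of mutant crystallin proteins were treated with compounds in liposomes or with a liposome vehicle. Fibrillar structures were then examined by negative-stain transmission electron microscopy.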

[14] = test system: T6, Beta-crystallin B2 (Homo sapiens), P43320 [R188H]; experiment: Induction of redissolving of aggregated beta-crystallin B2 R188H mutant (unknown origin) at 200 uM incubated for 24 hrs by ThT-fluorescence based assay
T6 sequence (whole entry): T4 sequence (whole entry) with E187V, R188H
In short: (§2)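 Purified mutant crystallin proteins, pre-formed into amyloid-like fibrils, were treated with compounds delivered in liposomes, with a liposome-only vehicle control. Redissolution was read as thioflavin T (ThT) fluorescence, n = 3.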

[15] = test system: T7, Alpha-crystallin A chain (Homo sapiens), P02489 [R116H]; experiment: Induction of redissolving of aggregated alpha-crystallin A R116H mutant (unknown origin) at 200 uM incubated for 24 hrs by ThT-fluorescence based assay; in short: as §2
T7 sequence (whole entry): T1 sequence (whole entry) with R116H, D118Y

[16] = test system: T2, Gamma-crystallin C (Homo sapiens), P07315 [G129C]; experiment: Induction of redissolving of aggregated gamma-crystallin C G129C mutant (unknown origin) at 200 uM incubated for 24 hrs by transmission-electron-microscopy; in short: as §1
[17] = test system: T3, Alpha-crystallin B chain (Homo sapiens), P02511 [R120G]; experiment: Induction of redissolving of aggregated alpha-crystallin B R120G mutant (unknown origin) at 200 uM incubated for 24 hrs by transmission-electron-microscopy; in short: as §1

Compound | inhibition [1] | inhibition [2] | inhibition [3] | inhibition [4] | inhibition [5] | inhibition [6] | inhibition [7] | inhibition [8] | Activity [9] | inhibition [10] | inhibition [11] | Activity [12] | Activity [13] | Activity [14] | Activity [15] | Activity [16] | Activity [17]
C[C@H](CCCC(C)(C)O)[C@H]1CC[C@@]2(C)C3=CC[C@H]4C(C)(C)[C@@H](O)CC[C@]4(C)C3=CC[C@]12C | Active | Active | Active | Active | Active | Active | Active | Active | Active | Active | Active | Active | – | – | – | – | –
C[C@H](CCCC(C)(C)O)[C@H]1CC[C@@]2(C)C3=C(CC[C@]12C)[C@@]1(C)C[C@@H](F)[C@H](O)C(C)(C)[C@@H]1CC3 | Active | Active | Active | Active | Active | Active | Active | Active | Active | Active | Active | Active | – | – | – | – | –
C[C@H](CCCC(C)(C)O)[C@H]1CC[C@@]2(C)[C@@]34CC[C@H]5C(C)(C)/C(=N/O)CC[C@]5(C)[C@]3(CC[C@]12C)O4 | – | – | – | – | – | – | – | – | – | – | – | – | inactive | inactive | inactive | inactive | inactive
C[C@H](CCCC(C)(C)O)[C@H]1CC[C@@]2(C)C3=C(CC[C@]12C)[C@@]1(C)C[C@@H](F)[C@@H](O)C(C)(C)[C@@H]1CC3 | Active | Active | Active | Active | Active | Active | Active | Active | Active | Active | Active | Active | – | – | – | – | –
C[C@H](CCCC(C)(C)O)[C@H]1CC[C@@]2(C)C3=C(CC[C@]12C)[C@@]1(C)CC[C@H](O)C(C)(C)[C@@H]1CC3 | Active | Active | Active | Active | Active | Active | Active | Active | Active | Active | Active | Active | Active | Active | Active | Active | Active
C[C@H](CCCC(C)(C)O)[C@H]1CC[C@@]2(C)C3=C(CC[C@]12C)[C@@]1(C)CCC(=O)C(C)(C)[C@@H]1CC3 | Active | Active | Active | Active | Active | Active | Active | Active | Active | Active | Active | Active | – | – | – | – | –
